# What was measured:
# [1] = Relative oral bioavailability of sodium, phosphate and hemisulfate salts in rats; type: in vivo, Sprague-Dawley rats; conditions: single oral 30 mg/kg, male rats
# Summary of the method: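 Male Sprague-Dawley rats, 4/group, received a single 30 mg/kg oral gavage dose in 1% methylcellulose of either parent acid or its sodium, phosphate or sulfate salt. Jugular-catheter blood was drawn at about 15 and 30 min and at 1, 2, 4, 8 and 24 h. Plasma parent was measured by LC/MS/MS with an internal standard. Relative AUClast and Cmax were corrected for molecular-weight differences.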
# [2] = tested on: S. typhimurium strains TA98 and TA100; test: Abbreviated Ames; type: cell-based
# Summary of the method: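 Salmonella TA98 and TA100 plate-incorporation assay per OECD 471, run with and without rat liver S9. Test compound and its decarboxylated impurity were tested at concentrations up to and including 5000 µg/plate, with vehicle and positive controls. Revertant colony counts were compared with vehicle control, and bacterial toxicity was recorded.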
SMILES,Cmax/Equiv. dose [1] [ng/mL/mg/kg],Cmax ([1]; S9632 measured in plasma) [ng/mL],"%Cmax Relative to S9632 ([1]; corrected for molecular weight, 30 mg/kg) [%]",Concentration with cytotoxicity (reduction in the background lawn) ([2]; TA98 and TA100 without metabolic activation) [μg/plate],"Mutagenicity, result ([2]; plate incorporation, up to 5000 μg/plate, ±S9)"
Cc1nc2cccc(OCC(C)(C)C(=O)NC(C)C)c2c(N)c1C(=O)O.Cc1nc2cccc(OCC(C)(C)C(=O)NC(C)C)c2c(N)c1C(=O)O.O=S(=O)(O)O [S1638],1.377,34.80 ± 7.55,106.7,–,–
"Cc1cc(N)c2c(OCC(C)(C)C(=O)NC(C)C)cccc2n1 [S9379, 4-amino-5-(3-(isopropylamino)-2,2-dimethyl-3-oxopropoxy)-2-methylquinoline]",–,–,–,5000,not mutagenic

# — paper PMC5598146 (Toxicology Reports, 2015)
